Values after ≈ are worked out from the molar mass of the structure shown. Active and inactive are the calls of the source. The rule behind the calls is not given here.
Assays:
MV4-11 = assay: Antiproliferative activity against human MV4-11 cells after 72 hrs by MTT assay; assay type: functional, cell-based; conditions: MV4-11, 72 h
L6 = assay: Cytotoxicity against rat L6 cells after 70 hrs by alamar blue assay; conditions: L6, 70 h
Plasmodium falciparum = assay: Antimalarial activity against erythrocytic stage of Plasmodium falciparum NF54 infected in RBC after 48 hrs by [3H]-hypoxanthine incorporation assay; assay type: functional, organism-based
BALB/3T3 = assay: Cytotoxicity against mouse BALB/3T3 cells after 72 hrs by SRB assay; assay type: cell-based; conditions: BALB/3T3, 72 h
In short: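 Adherent cells grown at 37 °C and 5% CO2. A549 and HCT116 were in RPMI 1640/OptiMEM (50:50) with 5% FBS; BALB/3T3 in Dulbecco medium with 10% FBS and pyruvate. Seeded at 1×10^4/well 24 h before dosing, then 72 h at 10–0.01 µg/mL final. Fixed with cold 50% TCA, stained with 0.4% SRB, dye extracted in 10 mM Tris, read at 540 nm.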

A549 = assay: Cytotoxicity against human A549 cells after 72 hrs by SRB assay; assay type: functional, cell-based; conditions: A549, 72 h
In short: (§1)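 Adherent cells grown at 37 °C and 5% CO2. Seeded at 1×10^4/well 24 h before dosing, then 72 h at 10–0.01 µg/mL final. Fixed with cold 50% TCA, stained with 0.4% SRB, dye extracted in 10 mM Tris, read at 540 nm.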

HCT-116 = assay: Cytotoxicity against human HCT116 cells after 72 hrs by SRB assay; assay type: functional, cell-based; conditions: HCT-116, 72 h; in short: as §1
[1] = Binding affinity to hemin assessed as hemin-induced oxidative damage in 0.1 M tris buffer at pH 9 at 25 to 500 uM after 2 hrs by UV-vis absorption spectroscopy in presence of methylene blue
In short: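 Methylene blue (10 µM) used as substrate for heme-catalysed oxidation. Compound incubated 2 h at 37 °C with hemin (6 µM) and methylene blue in 60% 0.1 M Tris buffer (pH 9.0) and 40% DMSO. Mixture absorbance then read by UV–vis spectrophotometry.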

[2] = Binding affinity to hemin assessed as complexation of hemin-endoperoxides in 0.1 M tris buffer at pH 9 at 25 to 500 uM after 24 hrs by UV-vis absorption spectroscopy
In short: (§2)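 Hemin held at 6 µM with compound at 0–500 µM in 60% 0.1 M Tris buffer (pH 9.0) and 40% DMSO. Mixtures incubated 12 h or 24 h.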

[3] = Binding affinity to hemin assessed as complexation of hemin-endoperoxides in 0.1 M tris buffer at pH 9 at 25 to 500 uM after 12 hrs by UV-vis absorption spectroscopy; in short: as §2

SMILES | IC50 (MV4-11) [µM] | IC50 (BALB/3T3) [µM] | IC50 (A549) [µM] | IC50 (HCT-116) [µM] | also measured
COC(=O)C1=C[C@]23CCCC[C@@H]2O[C@@]1(C)OO3 | 8.08 | – | – | – | –
COc1ccc(C2O[C@]34CC(c5ccccc5)(c5ccccc5)OC(=O)C3=C[C@@]2(C)OO4)cc1 (stereo partly drawn) | 3.78 | – | – | – | IC50 (L6): 1.9 µg/mL (≈ 4.16 µM); IC50 (Plasmodium falciparum): 4.2 µg/mL (≈ 9.2 µM)
COc1ccc(C2C[C@]34OO[C@](C)(C=C3C(=O)O2)C(c2ccc([N+](=O)[O-])cc2)O4)cc1 (stereo partly drawn) | 0.735 | 7.36 | 8.44 | 7.5 | –
C[C@]12C=C3C(=O)OC(c4ccccc4)(c4ccccc4)C[C@@]3(OO1)OC2c1ccc([N+](=O)[O-])cc1 (stereo partly drawn) | 3.79 | – | – | – | IC50 (L6): 3.49 µg/mL (≈ 7.4 µM); IC50 (Plasmodium falciparum): 5.25 µg/mL (≈ 11.1 µM)
COc1ccc(C2O[C@]34CC(c5ccccc5)CC(=O)C3=C[C@@]2(C)OO4)cc1 (stereo partly drawn) | 6.5 | – | – | – | –
C[C@]12C=C3C(=O)OC(c4ccc(C(F)(F)F)cc4)C[C@@]3(OO1)OC2c1ccc(Br)cc1 (stereo partly drawn) | 5.51 | – | – | – | –
C[C@]12C=C3C(=O)OC(c4ccccc4)(c4ccccc4)C[C@@]3(OO1)OC2c1ccc(Cl)cc1 (stereo partly drawn) | 3.6 | – | – | – | IC50 (L6): 2.03 µg/mL (≈ 4.4 µM); IC50 (Plasmodium falciparum): 9.88 µg/mL (≈ 21.4 µM)
CC1O[C@]23CC(c4ccc(Br)cc4)OC(=O)C2=C[C@@]1(C)OO3 (stereo partly drawn) | 0.98 | 12 | 13 | 9.2 | –
COc1ccc(C2O[C@]34CC(c5ccc(OC)c(OC)c5)OC(=O)C3=C[C@@]2(C)OO4)cc1 (stereo partly drawn) | 4.38 | – | – | – | –
C[C@]12C=C3C(=O)OC(c4ccc(Cl)cc4)C[C@@]3(OO1)OC2c1ccc([N+](=O)[O-])cc1 (stereo partly drawn) | 0.593 | 8.21 | 8.28 | 7.37 | Activity [1]: Active; Activity [2]: Active; Activity [3]: Active
CC1O[C@]23CC(c4ccc(F)cc4)OC(=O)C2=C[C@@]1(C)OO3 (stereo partly drawn) | 6.89 | – | – | – | –
CC1O[C@]23CC(c4ccc(Cl)cc4)N(C(=O)OC(C)(C)C)C(=O)C2=C[C@@]1(C)OO3 (stereo partly drawn) | 1.04 | 6.21 | 7.2 | 7.3 | –
COc1ccc(C2O[C@]34CC(c5ccc(F)cc5)OC(=O)C3=C[C@@]2(C)OO4)cc1 (stereo partly drawn) | 0.582 | 9.06 | 11.8 | 8.08 | IC50 (L6): 0.5 µg/mL (≈ 1.26 µM); IC50 (Plasmodium falciparum): 1.68 µg/mL (≈ 4.22 µM)
COc1ccc(C2C[C@]34OO[C@](C)(C=C3C(=O)O2)C(c2ccc([N+](=O)[O-])cc2)O4)cc1OC (stereo partly drawn) | 0.911 | 7.2 | 7.73 | 6.79 | Activity [1]: Active; Activity [2]: Active; Activity [3]: Active
COc1ccc(C2O[C@]34CC(c5ccc(Cl)cc5)N(C(=O)OC(C)(C)C)C(=O)C3=C[C@@]2(C)OO4)cc1 (stereo partly drawn) | 0.661 | 6.87 | 6.32 | 5.56 | –
CC(C)(C)OC(=O)N1C(=O)C2=C[C@@]3(C)OO[C@]2(CC1c1ccc(Cl)cc1)OC3c1ccccc1 (stereo partly drawn) | 0.517 | 5.46 | 6.66 | 6.02 | –

SMILES | IC50 (MV4-11) [µM] | IC50 (BALB/3T3) [µM] | IC50 (A549) [µM] | IC50 (HCT-116) [µM] | also measured
C[C@]12C=C3C(=O)CC(c4ccccc4)C[C@@]3(OO1)OC2c1ccc([N+](=O)[O-])cc1 (stereo partly drawn) | 6.53 | – | – | – | IC50 (L6): 5.6 µg/mL (≈ 14.2 µM); IC50 (Plasmodium falciparum): 3.1 µg/mL (≈ 7.88 µM)
CC(C)(C)OC(=O)N1C(=O)C2=C[C@@]3(C)OO[C@]2(CC1c1ccc(Cl)cc1)OC3c1ccc([N+](=O)[O-])cc1 (stereo partly drawn) | 0.501 | 6.67 | 6.22 | 5.54 | IC50 (L6): 1.16 µg/mL (≈ 2.19 µM); IC50 (Plasmodium falciparum): 1.97 µg/mL (≈ 3.72 µM)
COc1ccc(C2O[C@]34CCCC(=O)C3=C[C@@]2(C)OO4)cc1 (stereo partly drawn) | > 33 | – | – | – | IC50 (L6): 4.5 µg/mL (≈ 14.9 µM); IC50 (Plasmodium falciparum): 3.41 µg/mL (≈ 11.3 µM)
COC(=O)c1ccc(C2O[C@]34CC(c5ccccc5)(c5ccccc5)OC(=O)C3=C[C@@]2(C)OO4)cc1 (stereo partly drawn) | 2.99 | – | – | – | IC50 (L6): 1.67 µg/mL (≈ 3.45 µM); IC50 (Plasmodium falciparum): 5.62 µg/mL (≈ 11.6 µM)
COc1ccc(C2C[C@]34OO[C@](C)(C=C3C(=O)O2)C(C)O4)cc1OC (stereo partly drawn) | 11.1 | – | – | – | –
C[C@]12C=C3C(=O)OC(c4ccc(C(F)(F)F)cc4)C[C@@]3(OO1)OC2c1ccccc1 (stereo partly drawn) | 0.779 | 9.01 | 10.9 | 7.43 | –
CC1O[C@]23CC(c4ccc(C(F)(F)F)cc4)OC(=O)C2=C[C@@]1(C)OO3 (stereo partly drawn) | 0.895 | 12.5 | 13.9 | 9.49 | –
C[C@]12C=C3C(=O)OC(c4ccc(Cl)cc4)C[C@@]3(OO1)OC2c1ccc(Br)cc1 (stereo partly drawn) | 4.21 | – | – | – | –
CC1O[C@]23CC(c4cccc(Cl)c4)OC(=O)C2=C[C@@]1(C)OO3 (stereo partly drawn) | 7.31 | – | – | – | –
COc1cccc(C2C[C@]34OO[C@](C)(C=C3C(=O)O2)C(C)O4)c1 (stereo partly drawn) | 7.76 | – | – | – | –
COc1ccc(C2O[C@]34CC(c5ccc(C(F)(F)F)cc5)OC(=O)C3=C[C@@]2(C)OO4)cc1 (stereo partly drawn) | 4.84 | – | – | – | –
C[C@]12C=C3C(=O)OC(c4cccc(Cl)c4)C[C@@]3(OO1)OC2c1ccc([N+](=O)[O-])cc1 (stereo partly drawn) | 3.91 | – | – | – | Activity [1]: Active; Activity [2]: Active; Activity [3]: Active
COc1ccc(C2C[C@]34OO[C@](C)(C=C3C(=O)O2)C(c2ccccc2)O4)cc1OC (stereo partly drawn) | 0.901 | 10.1 | > 24 | 11.7 | IC50 (L6): 0.52 µg/mL (≈ 1.27 µM); IC50 (Plasmodium falciparum): 3.28 µg/mL (≈ 7.99 µM)
C[C@]12C=C3C(=O)CCC[C@@]3(OO1)OC2c1ccc([N+](=O)[O-])cc1 (stereo partly drawn) | > 31 | – | – | – | –
C[C@]12C=C3C(=O)OC(c4ccccc4Br)C[C@@]3(OO1)OC2c1ccc([N+](=O)[O-])cc1 (stereo partly drawn) | 0.837 | 7.53 | 11.6 | 7.08 | –
COc1ccc(C2O[C@]34CC(c5ccc(Cl)cc5)OC(=O)C3=C[C@@]2(C)OO4)cc1 (stereo partly drawn) | 4.31 | – | – | – | –

— ChEMBL document CHEMBL2434891, “Design, synthesis, and in vitro cancer cell growth inhibition evaluation and antimalarial testing of trioxanes installed in cyclic 2-enoate substructures” (Eur J Med Chem, 2013)
